Laboratory results taken from ChEMBL document CHEMBL3994592, “Antimicrobial Oligophenalenone Dimers from the Soil Fungus Talaromyces stipitatus” (J Nat Prod, 2016).
≈ marks a conversion by molar mass, not a printed value.

Experiments:
Enterococcus faecalis = test: Antibacterial activity against Enterococcus faecalis CIP 103014 after 24 hrs; format: functional; conditions: CIP 103014, 24 h
In short: (§1)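 Broth microdilution in LB. Precultures were grown 24 h at 37 °C in 10 mL LB and diluted 1/1000 (OD600 0.01) into 96-well plates. Two-fold serial dilutions were made from 10 mg/mL stocks, 2 µL per 200 µL medium. Plates were incubated 24 h at 37 °C and OD read at 595 nm. MIC is the concentration giving a 90% decrease versus DMSO-only control, obtained by curve fitting.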

[1] = tested on: Staphylococcus haemolyticus; test: Antibacterial activity against Staphylococcus haemolyticus MNHN26 after 24 hrs; format: functional; conditions: MNHN26, 24 h; in short: as §1
Staphylococcus aureus = test: Antibacterial activity against Staphylococcus aureus ATCC 6538 after 24 hrs; format: functional; conditions: ATCC 6538, 24 h; in short: as §1
Escherichia coli = test: Antibacterial activity against Escherichia coli ATCC 8739 after 24 hrs; format: functional; conditions: ATCC 8739, ATCC 8739, 24 h; in short: as §1
HeLa = test: Cytotoxicity against human HeLa cells assessed as reduction in cell viability by MTT assay; format: functional, cell-based
In short: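 HeLa cells were seeded at 2500 cells/well, incubated overnight, then exposed in exponential growth to a range of concentrations for four doubling times. Viability was measured by MTT, 4 h at 37 °C, with formazan read at 560 nm. Concentration inhibiting growth by 50% versus untreated controls was taken from dose-survival curves. At least three independent experiments, each in duplicate; cisplatin served as control.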

With `CN(C)[C@@H]1C(O)=C(C(N)=O)C(=O)[C@@]2(O)C(O)=C3C(=O)c4c(O)cccc4[C@@](C)(O)[C@H]3C[C@@H]12` [TETRACYCLINE] as the compound, how does the MIC90 (Enterococcus faecalis) read?
Its MIC90 is 0.4 µg/mL (≈ 0.9 µM).

What about the MIC90 [1] of the same compound?
The MIC90 was 29.5 µg/mL (≈ 66.4 µM).

And the MIC90 (Staphylococcus aureus)?
The MIC90 was 0.05 µg/mL (≈ 0.113 µM).

For `CO[C@@]12c3c(C)cc(O)c4c3C(=C(O)[C@@H]1[C@]13COC(=O)c5c(O)cc(C)c(c51)C(=O)[C@H]2[C@@H]3OC(C)=O)C=NC4=O`, which MIC90 (Enterococcus faecalis) is on record?
Its MIC90 is > 30 µg/mL.

What about the MIC90 [1] of the same compound?
Its MIC90 is 20.4 µg/mL (≈ 37.4 µM).

What about the MIC (Escherichia coli) of the same compound?
The MIC was > 100 µg/mL.

And the IC50 (HeLa)?
The IC50 was 49.5 µM.

What about the MIC90 (Staphylococcus aureus) of the same compound?
Its MIC90 is 5 µg/mL (≈ 9.17 µM).

`CC(=O)O[C@H]1[C@@H]2C(=O)c3c(C)cc(O)c4c3[C@@]1(COC4=O)c1c(O)c3c4c(c(O)cc(C)c4c12)C(=O)OC3` was tested. Which MIC90 (Enterococcus faecalis) did it give?
Its MIC90 is 2.4 µg/mL (≈ 4.65 µM).

What about the MIC90 [1] of the same compound?
The MIC90 was 9.5 µg/mL (≈ 18.4 µM).

What about the MIC (Escherichia coli) of the same compound?
Its MIC is > 100 µg/mL.

What about the MIC90 (Staphylococcus aureus) of the same compound?
Its MIC90 is 5.2 µg/mL (≈ 10.1 µM).

Which results are given for `CC(=O)O[C@H]1[C@@H]2C(=O)c3c(C)cc(O)c4c3[C@@]1(COC4=O)C1=C2c2c(C)cc(O)c3c2[C@@](O)(COC3=O)C1=O`?
MIC90 (Enterococcus faecalis): > 30 µg/mL; MIC90 [1]: > 30 µg/mL; MIC (Escherichia coli): > 100 µg/mL; IC50 (HeLa): > 100 µM; MIC90 (Staphylococcus aureus): 29.3 µg/mL (≈ 55 µM)

How did the MIC90 (Enterococcus faecalis) turn out when `CC(=O)O[C@H]1[C@@H]2C(=O)c3c(C)cc(O)c4c3[C@@]1(COC4=O)c1c(O)c(C=O)c3cc(O)cc(C)c3c12` was run?
Its MIC90 is > 50 µg/mL.

What about the MIC90 [1] of the same compound?
The MIC90 was > 50 µg/mL.

What about the MIC (Escherichia coli) of the same compound?
Its MIC is > 100 µg/mL.

What about the IC50 (HeLa) of the same compound?
The IC50 was > 50 µM.

And the MIC90 (Staphylococcus aureus)?
The MIC90 was > 50 µg/mL.

Which MIC90 (Enterococcus faecalis) does the source give for `CO[C@H]1OC(=O)c2c(O)cc(C)c3c4c(c(O)c1c23)[C@]12COC(=O)c3c(O)cc(C)c(c31)C(=O)[C@H]4[C@@H]2OC(C)=O` here?
Its MIC90 is > 30 µg/mL.

What about the MIC90 [1] of the same compound?
Its MIC90 is > 30 µg/mL.

What about the MIC (Escherichia coli) of the same compound?
The MIC was > 100 µg/mL.

What about the IC50 (HeLa) of the same compound?
Its IC50 is > 50 µM.

What about the MIC90 (Staphylococcus aureus) of the same compound?
The MIC90 was 15.6 µg/mL (≈ 28.5 µM).
